Apaf1 inhib = inhibitors of human Apaf-1 apoptosome, primary screen, biochemical, DEVD-Rh110 fluorescence, uHTS; AID 489030, 2010; Apoptotic protease-activating factor 1 (Homo sapiens), O14727; actives 0.71% (n = 330,000); inhibition, % at 20 µM; reconstituted apoptosome caspase-3 activity; active means inhibition of at least 40% at 20 µM;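 further: plate controls were DMSO wells for no effect and DEVD-CHO caspase inhibitor wells for full effect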
Target sequence (O14727 whole entry, looked up): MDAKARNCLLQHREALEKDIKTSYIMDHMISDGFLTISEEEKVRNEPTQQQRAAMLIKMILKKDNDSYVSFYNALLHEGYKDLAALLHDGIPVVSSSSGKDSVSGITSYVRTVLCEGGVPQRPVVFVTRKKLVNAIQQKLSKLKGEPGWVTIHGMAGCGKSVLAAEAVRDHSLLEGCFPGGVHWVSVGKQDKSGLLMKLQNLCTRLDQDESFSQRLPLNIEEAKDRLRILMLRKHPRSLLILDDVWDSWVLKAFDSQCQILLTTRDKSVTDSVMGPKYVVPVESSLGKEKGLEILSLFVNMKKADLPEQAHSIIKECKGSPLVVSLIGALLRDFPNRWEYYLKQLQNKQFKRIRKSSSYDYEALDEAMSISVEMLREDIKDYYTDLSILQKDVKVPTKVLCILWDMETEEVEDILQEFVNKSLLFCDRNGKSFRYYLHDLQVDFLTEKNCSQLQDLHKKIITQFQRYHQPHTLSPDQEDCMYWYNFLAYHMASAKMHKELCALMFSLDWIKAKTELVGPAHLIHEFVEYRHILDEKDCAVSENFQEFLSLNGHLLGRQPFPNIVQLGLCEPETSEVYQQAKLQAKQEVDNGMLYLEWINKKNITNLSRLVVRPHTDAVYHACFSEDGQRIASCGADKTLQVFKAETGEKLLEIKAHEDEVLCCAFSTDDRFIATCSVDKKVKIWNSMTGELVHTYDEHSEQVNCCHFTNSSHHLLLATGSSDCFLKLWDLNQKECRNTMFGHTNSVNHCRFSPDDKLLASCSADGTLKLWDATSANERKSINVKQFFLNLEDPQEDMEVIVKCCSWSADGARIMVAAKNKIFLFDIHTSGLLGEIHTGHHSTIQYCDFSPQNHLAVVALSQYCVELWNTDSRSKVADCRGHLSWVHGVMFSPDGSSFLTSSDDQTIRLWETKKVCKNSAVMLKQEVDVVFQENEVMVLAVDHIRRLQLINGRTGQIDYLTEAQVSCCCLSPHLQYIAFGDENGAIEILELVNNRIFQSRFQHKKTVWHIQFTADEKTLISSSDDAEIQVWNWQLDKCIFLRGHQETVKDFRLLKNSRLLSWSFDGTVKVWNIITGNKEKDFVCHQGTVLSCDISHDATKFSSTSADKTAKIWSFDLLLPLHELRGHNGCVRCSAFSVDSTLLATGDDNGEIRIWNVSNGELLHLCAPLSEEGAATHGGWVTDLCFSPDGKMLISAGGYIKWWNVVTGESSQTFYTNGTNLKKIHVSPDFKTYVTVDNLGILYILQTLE
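Medium: Hepes buffer, pH 7.5 / System: biochemical Apaf-1 apoptosome reconstitution / Measured by: Rh110 fluorescence, excitation 480 nm, emission 540 nm / Times: compound with Apaf-1, dATP, procaspase-3 30 min, then 50 min reaction, room temperature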
PAFAH2 inh = PAFAH2 enzyme inhibitors, primary screen, biochemical, fluorescence polarization, human; Platelet-activating factor acetylhydrolase 2, cytoplasmic (Homo sapiens), Q99487; recombinant PAFAH2, FP-rhodamine activity probe; inhibition, % at 3.39 µM; actives 0.99% (n = 340,000); AID 492956, 2010;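 active means inhibition above the mean over all tested compounds plus 3 SD, cut at about 30% in these data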;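 further: inhibitors block probe labeling of enzyme so polarization drops; 0% = enzyme with DMSO and 100% = wells lacking PAFAH2 protein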
pPAFAH FP inh = pPAFAH enzyme inhibitors, primary screen, biochemical, fluorescence polarization, human; recombinant pPAFAH, FP-rhodamine probe fluorescence polarization; actives 1.5% (n = 330,000); AID 463082, 2010; inhibition, % at 3.39 µM;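 active means inhibition above the mean inhibition across the screen plus 3 SD, cut at about 25% in these data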;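 further: inhibitors block binding of the rhodamine activity-based probe so polarization drops; 0% = enzyme with DMSO and 100% = wells lacking pPAFAH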
PAFAH1B2 FP inh = PAFAH1B2 enzyme inhibitors, primary screen, biochemical, fluorescence polarization, human; Platelet-activating factor acetylhydrolase IB subunit alpha2 (Homo sapiens), P68402; inhibition, % at 3.39 µM; AID 492953, 2010; recombinant PAFAH1B2, FP-rhodamine activity probe; actives 1.2% (n = 340,000);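 active means inhibition above the mean of all tested compounds plus 3 SD, cut at about 24% in these data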;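 further: 0% = enzyme with DMSO and 100% = wells lacking PAFAH1B2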
PREPL inh = PREPL enzyme inhibitors, primary screen, biochemical, fluorescence polarization | inhibition, % at 5.96 µM | recombinant PREPL, fluorescence polarization activity-based probe | AID 2751, 2010 | actives 0.68% (n = 320,000) | Prolyl endopeptidase-like (Homo sapiens), Q4J6C6; in the data active means inhibition above about 43%;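 further: 0% = enzyme with DMSO and 100% = wells lacking enzyme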
PAFAH1B3 inh = PAFAH1B3 enzyme inhibitors, primary screen, biochemical, fluorescence polarization, human | Platelet-activating factor acetylhydrolase IB subunit alpha1 (Homo sapiens), Q15102 | recombinant PAFAH1B3, FP-rhodamine probe | inhibition, % at 3.39 µM | actives 0.28% (n = 340,000) | AID 492972, 2010;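 active means inhibition above the screen-wide average of all tested compounds plus 3 SD, cut at about 25% in these data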;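 further: 0% = enzyme with DMSO only and 100% = wells lacking PAFAH1B3 protein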
An asterisk follows results filed as active. Only some compounds are listed: those with a hit (about 3.5% of all), similar ones and a draw of the others.

For O=C1NC[C@H](c2ccccc2)OC(=O)[C@H](Cc2ccc(F)cc2)C/C=C\C[C@H]1CC(=O)N(CCO)Cc1ccccc1 the results were Apaf1 inhib 31, PAFAH2 inh -6, pPAFAH FP inh 12, PAFAH1B2 FP inh 51*, PREPL inh 34 and PAFAH1B3 inh 12.
For Cc1c(O)ccc(/C(Cc2ccc3ccccc3n2)=N\O)c1O the results were Apaf1 inhib -1, PAFAH2 inh 28, pPAFAH FP inh 19, PAFAH1B2 FP inh 29*, PREPL inh 25 and PAFAH1B3 inh 53*.
O=C(COC(=O)c1cccc(S(=O)(=O)NCc2ccccc2)c1)Nc1ccccc1OC(F)F was read as Apaf1 inhib 4, PAFAH2 inh 43*, pPAFAH FP inh 32*, PAFAH1B2 FP inh 10, PREPL inh -2 and PAFAH1B3 inh 6.
For COc1ccc(C(=O)O)cc1S(=O)(=O)N1CCCc2ccccc21 the results were Apaf1 inhib 17, PAFAH2 inh -1, pPAFAH FP inh 3, PAFAH1B2 FP inh 26*, PREPL inh -1 and PAFAH1B3 inh 6.
O=C(COC(=O)c1ccco1)NCc1ccc2c(c1)OCO2 was read as Apaf1 inhib -23, PAFAH2 inh 14, pPAFAH FP inh -2, PAFAH1B2 FP inh 2, PREPL inh 0 and PAFAH1B3 inh -1.
COc1ccc(C(=O)/C=C/c2ccc(O)cc2)c(O)c1C/C=C(\C)CCC=C(C)C was read as Apaf1 inhib 10, PAFAH2 inh -15, pPAFAH FP inh -7, PAFAH1B2 FP inh 0, PREPL inh 14 and PAFAH1B3 inh -2.
For COc1ccc2c(-c3ccccc3)cc(SCC(N)=O)nc2c1 the results were Apaf1 inhib 13, PAFAH2 inh -5, pPAFAH FP inh 33*, PAFAH1B2 FP inh -3, PREPL inh -2 and PAFAH1B3 inh -6.
Screening CCOc1cccc(C=NNc2ccc(S(=O)(=O)Nc3ccccc3C(=O)O)cc2[N+](=O)[O-])c1O returned Apaf1 inhib 2, PAFAH2 inh 7, pPAFAH FP inh 30*, PAFAH1B2 FP inh 16, PREPL inh 27 and PAFAH1B3 inh 9.
`Cc1ccc(S(=O)(=O)N2CCC(=O)N(C(CO)Cc3ccccc3)CC2)cc1` (centres undefined) gave Apaf1 inhib 3, PAFAH2 inh 1, pPAFAH FP inh 0, PAFAH1B2 FP inh 24*, PREPL inh 9 and PAFAH1B3 inh 4.
For Cc1nc(-c2cccc(S(=O)(=O)N3CCCCC3)c2)cs1 the results were Apaf1 inhib -11, PAFAH2 inh 1, pPAFAH FP inh 9, PAFAH1B2 FP inh 3, PREPL inh -2 and PAFAH1B3 inh 1.
For O=C1c2ccccc2-c2onc3ccc(N4CCCC4)c1c23 the results were PAFAH2 inh 88*, PAFAH1B2 FP inh 77* and PAFAH1B3 inh 74*.
CCC(C(=O)NCCC1=CCCCC1)n1nc(C)c2c(C)n(-c3ccccc3)nc2c1=O (centres undefined) was read as Apaf1 inhib 14, PAFAH2 inh 1, pPAFAH FP inh 1, PAFAH1B2 FP inh 4, PREPL inh 19 and PAFAH1B3 inh 1.
`CC1CCCCC1NS(=O)(=O)c1ccc(S(=O)(=O)N2CCCC2)cc1` (centres undefined) gave Apaf1 inhib -6, PAFAH2 inh 2, pPAFAH FP inh 26*, PAFAH1B2 FP inh 14, PREPL inh -3 and PAFAH1B3 inh 3.
Screening C/C(N)=C(/C#N)C(=O)CSc1nc2cc(Cl)ccc2s1 returned Apaf1 inhib 12, PAFAH2 inh 6, pPAFAH FP inh 0, PAFAH1B2 FP inh -2, PREPL inh 5 and PAFAH1B3 inh 5.
Screening CC(C)NS(=O)(=O)c1ccc(CCC(=O)N2CCCCC2)cc1 returned Apaf1 inhib -4, PAFAH2 inh 1, pPAFAH FP inh 0, PAFAH1B2 FP inh 3, PREPL inh 4 and PAFAH1B3 inh 4.
Screening O=S(=O)(c1cc(Cl)cc(Cl)c1)N1CCCC1c1nc2ccccc2s1 (centres undefined) returned Apaf1 inhib 21, PAFAH2 inh 5, pPAFAH FP inh 2, PAFAH1B2 FP inh -3, PREPL inh -3 and PAFAH1B3 inh 3.
Screening Cc1nn(CC(=O)NC(C)C(C)C)c(C)c1S(=O)(=O)N1CCCCC1 (centres undefined) returned Apaf1 inhib 6, PAFAH2 inh 1, PAFAH1B2 FP inh 4 and PAFAH1B3 inh 1.
Screening CC(C)(C)C(=O)Nc1ccc(-c2nnc3n2CCCCC3)cc1 returned Apaf1 inhib 6, PAFAH2 inh 1, PAFAH1B2 FP inh 0 and PAFAH1B3 inh 7.
CCOc1cccc2sc(N(CCCN(C)C)C(=O)c3ccc(S(=O)(=O)N(CC)Cc4ccccc4)cc3)nc12 was read as Apaf1 inhib 67*, PAFAH2 inh -4, pPAFAH FP inh -2, PAFAH1B2 FP inh 1, PREPL inh 10 and PAFAH1B3 inh 17.
Nc1ncnc2c1nc(Sc1ccc(Cl)cc1)n2[C@@H]1O[C@@H]2COP(=O)(O)O[C@H]2[C@H]1O was read as Apaf1 inhib -2, PAFAH2 inh -4, pPAFAH FP inh 2, PAFAH1B2 FP inh 26*, PREPL inh -5 and PAFAH1B3 inh 4.
Screening Oc1ccc(N=C/C=C/c2cccc(Br)c2)cc1-c1nc2ccccc2s1 returned Apaf1 inhib 5, PAFAH2 inh 8, pPAFAH FP inh 37*, PAFAH1B2 FP inh 4, PREPL inh 16 and PAFAH1B3 inh 16.
`COc1ccc(N2C(=O)CS/C2=N\C(=S)Nc2ccccc2)cc1` gave Apaf1 inhib 5, PAFAH2 inh -7, pPAFAH FP inh 7, PAFAH1B2 FP inh -5, PREPL inh 2 and PAFAH1B3 inh -1.
For CN(C)S(=O)(=O)c1ccc(C(=O)OCC2CC2(Cl)Cl)cc1 (centres undefined) the results were Apaf1 inhib 15, PAFAH2 inh -1, pPAFAH FP inh 3, PAFAH1B2 FP inh 4, PREPL inh 10 and PAFAH1B3 inh 4.
`CC1(C)CC2CC(C)(CN2C(=O)COC(=O)c2ccc(O)cc2O)C1` (centres undefined) gave Apaf1 inhib -16, PAFAH2 inh -5, pPAFAH FP inh 7, PAFAH1B2 FP inh 25*, PREPL inh 4 and PAFAH1B3 inh 3.
CCOC(=O)CC(c1ccc(N)cc1)n1c(C)ccc1C (centres undefined) was read as Apaf1 inhib 1, PAFAH2 inh 3, pPAFAH FP inh -1, PAFAH1B2 FP inh 2, PREPL inh 11 and PAFAH1B3 inh -2.
Cc1ccc2c(c1C)-c1c(ccc(C)c1C)C(=O)C2=O was read as PAFAH2 inh 31*, PAFAH1B2 FP inh 15 and PAFAH1B3 inh 70*.

Screening data (PubChem)
